Screening data: PubChem, several laboratories
Only some compounds are listed: those with a hit (about 0.9% of all), similar ones and a draw of the others.
DAGLB inh: diacylglycerol lipase beta (human) inhibition; Q8NCG7; HEK293T DAGLB membrane lysate, EnzChek fluorogenic substrate; inhibition, % at 5.17 µM; 340,000 compounds, 0.059% hits; AID 504411; in the data active = inhibition above about 34%
Tn7 DDE FP: disrupts Tn7 cyclic peptide binding to fibrin D-Dimer-E complex | FP displacement of FITC-Tn7 peptide from fibrin DD(E); 0% = median of compound wells per plate | inhibition, % at 8.3 µM | 370,000 compounds, 0.13% hits | P02675;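 active = inhibition above the mean of compounds falling within the control limits plus 3 SD of them, cut at about 14% in these data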
Target sequence (P02675 whole entry, looked up): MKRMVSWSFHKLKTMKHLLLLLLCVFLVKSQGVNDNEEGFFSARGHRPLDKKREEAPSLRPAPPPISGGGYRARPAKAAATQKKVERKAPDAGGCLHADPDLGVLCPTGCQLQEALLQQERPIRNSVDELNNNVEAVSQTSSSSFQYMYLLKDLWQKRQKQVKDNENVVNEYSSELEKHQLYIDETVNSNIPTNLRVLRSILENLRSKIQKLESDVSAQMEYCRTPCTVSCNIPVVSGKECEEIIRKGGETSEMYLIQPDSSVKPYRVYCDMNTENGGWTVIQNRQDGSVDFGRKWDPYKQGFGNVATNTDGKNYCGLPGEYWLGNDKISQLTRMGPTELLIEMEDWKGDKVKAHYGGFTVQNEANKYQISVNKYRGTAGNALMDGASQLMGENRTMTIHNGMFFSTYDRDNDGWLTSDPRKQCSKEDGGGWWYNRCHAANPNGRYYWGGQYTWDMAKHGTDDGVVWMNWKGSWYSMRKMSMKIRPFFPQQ
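Test system – human fibrin DD(E) · Times – 10 min preincubation, 3 h with tracer, room temperature · Detection – fluorescence polarization of the labelled Tn7 tracer · Measure – percent inhibition normalized to high-control wells · Benchmarks – high control wells with 10 µM unlabelled Aha-Tn7 peptide (full inhibition) · Repeats – singlicate testing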
PolyA inh: blocks polyadenylation in yeast reporter cells | S. cerevisiae SKY197-pL101 polyadenylation reporter, beta-gal luminescence; efflux-impaired pdr1/pdr3 knockout yeast; score 100 = 6 SD above DMSO | 300,000 compounds, 0.02% hits | activity score, % at 12 µM | AID 1875;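 active = lowest replicate activity score at least 50, where 100 means six control SD above control mean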;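 note: yeast exposed to compound for 9 h at 30 °C; higher score means more reporter readthrough which indicates perturbed polyadenylation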
MT1-MMP act inh: inhibitors of human MT1-MMP activation. HT1080 RFP-PRO-GFP cells, GFP/RFP ratio fluorescence, overnight; percent of plate control window, DMSO zero. GFP/RFP ratio change, % at 20 µM. 360,000 compounds, 0.061% hits. AID 651647;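 active = GFP/RFP ratio change of at least 30% with cell ATP level not reduced by more than half and red fluorescence within 50% of control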
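Test system: HT1080 cells expressing an RFP-PRO-GFP fluorescent reporter construct / Compound dosing: single-point 20 µM compound, 1% DMSO / Schedule: cells overnight before dosing, compound overnight, 37 °C, 5% CO2 / Evaluation: GFP/RFP fluorescence ratio / Control set: DMSO and RFP-L50D-GFP cell wells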
SKN-1 inh: C. elegans SKN-1 inhibition. C. elegans VP596 Pgst-4::GFP/RFP ratio, acrylamide-induced, 24 h. inhibition, % at 21.8 µM. 360,000 compounds, 0.49% hits. AID 624304;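 active = interference check ratio from 0.5 to 1.5 plus GFP to RFP signal ratio inhibition reaching or exceeding a fixed threshold, cut at about 30% in these data, passing the limit was not always enough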
Tn6 DDE FP: DD(E)-Tn6 binding inhibition, primary FP screen; Fibrin DD(E) TRITC-Tn6 fluorescence polarization displacement; inhibition, % at 8.3 µM; P02675; 370,000 compounds, 0.21% hits; AID 720509;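 active = inhibition above a per-campaign cutoff: mean of compounds within control limits plus 3 SD, cut at about 15% in these data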
DAGLB confirm: DAGLB (human) inhibition, confirmation screen; shares compounds with DAGLB inh; HEK293T DAGLB membrane lysate, EnzChek fluorogenic substrate; inhibition, % at 5.17 µM; 190 compounds, 73% hits; AID 504445;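 active = mean inhibition over triplicate wells above a set limit taken from the primary lipase screen, cut at about 34% in these data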
MT1-MMP act val: blocks activation of human MT1-MMP in validation testing; shares compounds with MT1-MMP act inh; HT1080 RFP-PRO-GFP cells, GFP and RFP fluorescence ratio, overnight; inhibition, % at 20 µM; 200 compounds, 10% hits;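 active = inhibition of at least 50% in the primary cell screen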
Tn6 DDE ctr: counter-screen hit for Tn6 peptide-fibrin DD(E) binding disruption. shares compounds with Tn6 DDE FP. TRITC-Tn6 fluorescence polarization displacement; 0% = median of compound wells, not DMSO. inhibition, % at 8.3 µM. 680 compounds, 2% hits. AID 720621;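 active = inhibition above the mean of test compounds lying between the control limits plus 3 SD of those, cut at about 14% in these data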
Tn6 DDE conf: DD(E)-Tn6 binding inhibition, FP confirmation; shares compounds with Tn6 DDE FP; FP displacement of TRITC-Tn6 peptide from DD(E); 0% = per-plate median of test wells; inhibition, % at 8.3 µM; 680 compounds, 10% hits;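 active = inhibition above the mean of compounds lying within the control limits plus 3 SD, cut at about 16% in these data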
A number is an active result; 0 = inactive; - = no result shown.

SMILES	DAGLB inh	Tn7 DDE FP	PolyA inh	MT1-MMP act inh	SKN-1 inh	Tn6 DDE FP	DAGLB confirm	others
CCn1c2ccccc2nc2cc3c(cc21)c(Cl)c(=O)c1ccccc13	0	0	-	36	0	0	-	MT1-MMP act val=0
O=S(=O)(O)c1cccc(N=Nc2c(O)ccc3ccccc23)c1	37	0	0	0	0	0	37
O=C(NCCCn1ccnc1)c1cccnc1	0	0	0	32	0	0	-	MT1-MMP act val=0
N#CC(C#N)=NNc1ccc([N+](=O)[O-])cc1	39	0	0	33	90	0	58	MT1-MMP act val=0
CC1=C(c2ccccc2)CCC1=O	0	0	0	0	0	0	-
CCN(CC)c1ccc(C(=C2C=CC(=[N+](CC)CC)C=C2)c2ccc(N(CC)CC)cc2)cc1	53	0	-	143	0	84	105	MT1-MMP act val=126
Nc1nc(-c2ccccc2)c(N=Nc2ccc(Cl)cc2)s1	51	0	0	0	0	0	84
Cc1ccc(NC2=C/C(=N\S(=O)(=O)c3cccs3)c3ccccc3C2=O)c(C)c1	50	-	0	0	0	-	53
O=C1CC(c2ccccc2)=C(c2ccccc2)C1	71	0	-	0	0	0	0
CCCC[C@@H]1C(=O)N2N=Cc3cc(C)c(C)cc3[C@H]2N2N=Cc3cc(C)c(C)cc3[C@@H]12	-	0	-	-	-	0	-
CC(=O)c1cccc(NC(=O)N2CCCC2C(=O)Nc2cccc(C)c2)c1 (centres undefined)	0	0	0	0	0	0	-
COc1ccc(N(CC(=O)NCc2ccco2)S(C)(=O)=O)cc1	65	0	0	0	0	0	0
COc1cc(NC(=S)NC(C)=O)ccc1NC(=O)C(C)C	0	0	0	0	0	0	-
O=C1c2ccccc2-c2onc3ccc(NCc4ccco4)c1c23	0	-	0	0	0	-	-
O=C1C(Nc2ccc(O)cc2)=C/C(=N/S(=O)(=O)c2cccs2)c2ccccc21	37	0	0	0	0	0	44
C=CCN1[C@H](CC(C)C)COc2cccc(F)c2S1(=O)=O	-	0	-	-	-	0	-
O=c1[nH]c(=S)[nH]c2nc(-c3ccccc3)cnc12	0	0	0	0	0	0	-
Cc1ccc(NC(=O)Cn2c(O)c(N=NC(N)=S)c3ccccc32)cc1	0	0	0	0	0	0	-
COc1ccc(NC(=S)NNc2ccc(S(=O)(=O)Nc3ccccc3C(=O)O)cc2[N+](=O)[O-])cc1	43	0	0	0	0	0	48
Cc1ccc(Cl)cc1NC1=C/C(=N\S(=O)(=O)c2cccs2)c2ccccc2C1=O	43	0	0	0	0	53	46	Tn6 DDE ctr=0;Tn6 DDE conf=0
COCCCNC(=O)C[C@H]1C[C@@]2(C(=O)OC)C(=C[C@H](COCc3ccccc3)O[C@@H]2C)N(CCc2ccc(OC)c(OC)c2)C1=O	-	0	-	-	-	0	-
CC[C@H]1CN2CCc3cc(OC)c(OC)cc3C2C[C@@H]1C[C@H]1NCCc2cc(OC)c(OC)cc21 (some centres undefined)	0	0	-	0	0	0	-
CCOC(=O)C(Cc1ccccc1)P(=O)(OCC)OCC (centres undefined)	-	0	-	-	-	0	-
O=C(C1CCCN1S(=O)(=O)c1ccc(Cl)s1)N1CCc2ccccc2C1 (centres undefined)	-	0	-	-	-	0	-
C=CCN1C(=O)[C@@H](CC(=O)N2CCCC2)[C@]2(C(=O)OCC)CCCCC/C=C/12	-	0	-	-	-	0	-
SMILES	DAGLB inh	Tn7 DDE FP	PolyA inh	MT1-MMP act inh	SKN-1 inh	Tn6 DDE FP	DAGLB confirm	others
O=C(Nc1ccc(Cl)cn1)C1CCCN(c2ncnc3c2nc2n3CCCCC2)C1 (centres undefined)	0	0	0	0	0	0	-
CC(C)C[C@@H]1COc2cccc(N3CCSCC3)c2S(=O)(=O)N1C	-	0	-	-	-	0	-
COc1ccc(C=NNc2ccc(S(=O)(=O)Nc3ccccc3C(=O)O)cc2[N+](=O)[O-])c(OC)c1	43	-	-	0	0	-	43
CC(=O)c1cc(-c2ccc(Oc3ccccc3)cc2)c(=O)n2c1CCC2	-	0	-	-	-	0	-
Nc1ccc(-c2nc3ccc(N)cc3s2)cc1	0	0	0	0	0	0	-
CCc1ccc(S(=O)(=O)/N=C2\C=C(Nc3cccc(C(=O)O)c3)C(=O)c3ccccc32)cc1	47	0	0	0	0	0	0
Nc1ccc(N=Nc2ccccc2)c2cccnc12	37	0	0	0	0	0	42
O=C(N/N=C/c1ccc(O)c(O)c1O)/C(=C/c1ccc([N+](=O)[O-])cc1)NC(=O)c1ccccc1	35	0	0	0	0	0	0
O=C(Nc1ccc(C(O)(C(F)(F)F)C(F)(F)F)cc1)c1c(F)cccc1F	-	0	-	-	-	0	-
O=C(Nc1ccccc1)C1CC(=O)N(Cc2ccccc2)C1 (centres undefined)	0	0	0	0	0	0	-
CC(=O)N1CCN(C(=O)c2cc3ccccc3o2)CC1	0	0	0	0	0	0	-
CN(CCCC(=O)O)c1ccc(N=Nc2ccc([N+](=O)[O-])cc2)cc1	0	0	0	53	0	0	-	MT1-MMP act val=0
CC(=O)N(\C=C/C=C/C=C1\Sc2ccccc2C1=O)c1ccccc1	0	0	0	0	0	0	-
O=C1C(=O)N(Cc2ccc(-c3ccccc3)cc2)c2ccc(OC(F)(F)F)cc21	-	0	-	-	-	0	-
COc1cc([N+](=O)[O-])cc(/C=C2/SC(=S)N(Cc3ccccc3)C2=O)c1O	40	0	0	0	52	56	48	Tn6 DDE ctr=0;Tn6 DDE conf=34
O=C(NN1C(=O)/C(=C/c2ccc(O)c([N+](=O)[O-])c2)SC1=S)c1ccccc1Cl	45	0	0	0	0	0	42
CCc1ccc(S(=O)(=O)/N=C2\C=C(Nc3ccc(O)cc3)C(=O)c3ccccc32)cc1	40	-	0	0	0	-	51
Cc1cc(C)c(S(=O)(=O)/N=C2\C=C(Nc3ccc(C(=O)O)cc3)C(=O)c3ccccc32)c(C)c1	36	0	0	0	0	0	39
CN(N=Nc1ccc([N+](=O)[O-])cc1)c1ccccc1	0	0	0	0	0	0	-
CNc1ccccc1C(C)(C)c1cc(-c2ccco2)n[nH]1	0	0	0	34	0	0	-	MT1-MMP act val=0
O=C1c2ccccc2C(=O)c2c1cccc2N1CCCC1	36	0	0	0	0	0	39
